Assay outcomes as filed in PubChem BioAssay.
A selection: hits, their analogues and other compounds. The true share with any hit is near 2.6%.
TNAP inh no acc: inhibitors of human TNAP without phosphate acceptor; P05186; AID 1012; 200,000 tested, 0.26% active; purified TNAP, CDP-star luminescence, 30 min; inhibition, % at 20 µM;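 active means tissue-nonspecific alkaline phosphatase inhibition above about 50% at 20 µM in the single-dose screen, limit read from the data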;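 further: 0% = DMSO negative control and 100% = EDTA positive control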
Target sequence (P05186 whole entry, looked up): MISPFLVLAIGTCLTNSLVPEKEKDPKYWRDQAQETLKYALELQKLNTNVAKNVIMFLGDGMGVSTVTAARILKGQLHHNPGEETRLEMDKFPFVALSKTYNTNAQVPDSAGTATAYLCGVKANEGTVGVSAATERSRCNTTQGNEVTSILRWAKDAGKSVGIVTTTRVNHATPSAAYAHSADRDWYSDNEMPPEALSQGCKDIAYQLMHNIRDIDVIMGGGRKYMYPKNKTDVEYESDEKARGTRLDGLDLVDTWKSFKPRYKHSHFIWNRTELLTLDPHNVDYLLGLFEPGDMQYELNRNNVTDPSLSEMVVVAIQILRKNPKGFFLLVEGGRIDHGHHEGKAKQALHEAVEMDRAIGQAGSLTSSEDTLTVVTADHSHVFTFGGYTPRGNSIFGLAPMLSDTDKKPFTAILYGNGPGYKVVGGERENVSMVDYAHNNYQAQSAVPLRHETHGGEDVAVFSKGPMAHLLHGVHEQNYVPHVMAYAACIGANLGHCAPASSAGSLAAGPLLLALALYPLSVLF
Arbovirus inh: arbovirus infection inhibition | AID 1251 | arbovirus infection cell-based antiviral screen | 200,000 tested, 0.37% active | inhibition, % at 10 µM; in the data active means inhibition above about 30%
WT yeast gro inh: growth inhibition of WT yeast, mitochondrial fusion screen. 190,000 tested, 2.1% active. mitochondrial fusion phenotypic screen, WT strain. AID 1362. inhibition, % at 10 µM; in the data active means inhibition above about 58%; tested in S. cerevisiae
TNAP act hi DEA: TNAP (human) activation, high acceptor; purified TNAP, CDP-star luminescence, 1 M DEA, 30 min; stronger effect = higher value; 0 = EDTA background, 1 = DMSO-only activity; AID 1136; 200,000 tested, under 10 active; activation factor at 20 µM; P05186;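 active means activation factor at least 2 at 20 µM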
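Test system – human TNAP · Doses – 20 µM single point · Incubation – 30 min, room temperature · Signal – luminescent substrate turnover signal · Read-out basis – activation factor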
TNAP inh hi DEA: blocks human TNAP under high phosphate acceptor concentration; P05186; purified TNAP, CDP-star luminescence, 1 M DEA; inhibition, % at 20 µM; 200,000 tested, 0.03% active; AID 1135;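 active means over 50% inhibition of tissue-nonspecific alkaline phosphatase at 20 µM in the single-dose screen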;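 further: plate controls were DMSO wells for no effect and EDTA-quenched wells as full inhibition for full effect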
The depositor's hits bear a star.

`CCCCC(=O)Nc1ccc(C(=O)NNC(=O)CCCOc2ccc(Cl)cc2Cl)cc1` gave TNAP inh no acc -25.1, Arbovirus inh -0.4, WT yeast gro inh -5.9, TNAP act hi DEA 1 and TNAP inh hi DEA 0.3.
For CCCCn1c(N)c(C(=S)NC(=O)CC(C)(C)C)c(=O)n(C)c1=O the results were TNAP inh no acc 0.4, Arbovirus inh -21.3, WT yeast gro inh 68.2*, TNAP act hi DEA 0.9 and TNAP inh hi DEA 6.7.
`Cc1cc(C(=O)N/N=C/C=C/c2cccc([N+](=O)[O-])c2)n[nH]1` gave TNAP inh no acc -140.2, Arbovirus inh 4.3, WT yeast gro inh -9.3, TNAP act hi DEA 1 and TNAP inh hi DEA -4.4.
Cc1ccc(S(=O)(=O)CC(=O)Nc2nc(-c3ccccc3)cs2)cc1 was read as TNAP inh no acc -17.8, Arbovirus inh 15.1, WT yeast gro inh 60.6*, TNAP act hi DEA 1 and TNAP inh hi DEA -1.9.
`CC1CCCN(c2nc(NCc3ccco3)nc(N)c2[N+](=O)[O-])C1` (stereo not given) gave TNAP inh no acc 5.2, Arbovirus inh 14.5, WT yeast gro inh 0.6, TNAP act hi DEA 1 and TNAP inh hi DEA 4.6.
`Cc1cccc(Cl)c1OCCCCn1ccnc1` gave TNAP inh no acc 5.6, Arbovirus inh 3.4, WT yeast gro inh 25.2, TNAP act hi DEA 1.1 and TNAP inh hi DEA -6.7.
For COc1ccc(/C=C/C(=O)c2cc(Br)ccc2OC(=O)c2ccco2)cc1OC the results were TNAP inh no acc 9.0, Arbovirus inh -30.8, WT yeast gro inh 65.0*, TNAP act hi DEA 1 and TNAP inh hi DEA 3.9.
For CC1=NN(c2ccc(Cl)cc2)C(=O)/C1=C\c1cccn1-c1ccc(S(N)(=O)=O)cc1 the results were TNAP inh no acc 26.8, Arbovirus inh 10.9, WT yeast gro inh 81.2*, TNAP act hi DEA 0.8 and TNAP inh hi DEA 18.2.
For CCCN(CCC)c1nc2ccccc2nc1C(C#N)C(=O)OC(C)COC (stereo not given) the results were Arbovirus inh -28.1 and WT yeast gro inh 68.1*.
CCCCNC(=S)NCc1ccc2[nH]c3c(c2c1)CCCC3 was read as TNAP inh no acc -18.8, Arbovirus inh 7.7, WT yeast gro inh 68.9*, TNAP act hi DEA 1 and TNAP inh hi DEA -1.7.
O=C1C(Cl)=C(NC2CCCCC2)C(=O)N1Cc1ccccc1 was read as TNAP inh no acc -11.2, Arbovirus inh 2.2, WT yeast gro inh 69.8*, TNAP act hi DEA 1 and TNAP inh hi DEA -2.6.
`COc1ccccc1NC(=S)NCCC(c1ccccc1)c1ccccc1` gave TNAP inh no acc -134.5, Arbovirus inh 13.7, WT yeast gro inh 70.6*, TNAP act hi DEA 1 and TNAP inh hi DEA -4.2.
Screening Clc1cccc(-c2cc3nc4c(c(N5CCOCC5)n3n2)CCCC4)c1 returned TNAP inh no acc 0.8, Arbovirus inh 14.6, WT yeast gro inh 84.6*, TNAP act hi DEA 1 and TNAP inh hi DEA -4.0.
COc1ccc(C2(O)CCN(CC(=O)Nc3nc(-c4ccccc4)cs3)CC2)cc1 was read as TNAP inh no acc -19.7, Arbovirus inh -11.1, WT yeast gro inh 35.3, TNAP act hi DEA 0.8 and TNAP inh hi DEA 19.0.
`COC(=O)c1ccc(NC(=O)Cn2nnc(-c3cccs3)n2)cc1` gave TNAP inh no acc -22.1, Arbovirus inh 5.6, WT yeast gro inh 2.5, TNAP act hi DEA 1.1 and TNAP inh hi DEA -5.0.
Screening Fc1cc(Br)ccc1NC(=S)Nc1ccccc1 returned TNAP inh no acc 5.4, Arbovirus inh 17.5, WT yeast gro inh 7.4, TNAP act hi DEA 1 and TNAP inh hi DEA -0.3.
For Cc1nn2c(-c3cccc(NC(=O)CSc4nc5ccccc5o4)c3)nnc2c2ccccc12 the results were TNAP inh no acc -7.0, Arbovirus inh -13.7, WT yeast gro inh -0.5, TNAP act hi DEA 1 and TNAP inh hi DEA -1.0.
CN1C(=O)C(O)(c2sc(N)nc2-c2ccccc2)c2ccccc21 (stereo not given) was read as TNAP inh no acc -1.0, Arbovirus inh -0.9, WT yeast gro inh 18.1, TNAP act hi DEA 1 and TNAP inh hi DEA -3.0.
Screening COc1ccc(/C=C/C(=O)NC2=NCCS2)cc1OC returned TNAP inh no acc -17.9, Arbovirus inh 6.8, WT yeast gro inh -8.2, TNAP act hi DEA 1 and TNAP inh hi DEA -4.2.
For CCCN(CCC)C1=CC(=[N+]2CCCC2)CC(C)(C)C1 the results were TNAP inh no acc -2.0, Arbovirus inh 3.6, WT yeast gro inh -6.5, TNAP act hi DEA 1 and TNAP inh hi DEA -2.7.
For Cn1cc(C(=O)c2cccc(Cl)c2)cc1/C=N\O the results were TNAP inh no acc -3.6, Arbovirus inh -3.9, WT yeast gro inh -1.8, TNAP act hi DEA 1 and TNAP inh hi DEA 0.4.
Cc1ccc(N=C2SC(C(=O)Nc3ccc(OC(F)(F)F)cc3)C(N)=C2C(=O)Nc2c(C)cc(C)cc2C)cc1 (stereo not given) was read as TNAP inh no acc -7.3, Arbovirus inh -35.0, WT yeast gro inh -7.0, TNAP act hi DEA 1 and TNAP inh hi DEA -3.3.
`CCC(=O)C1=C(O)C(c2cccc(Oc3ccccc3)c2)CCC1=O` (stereo not given) gave TNAP inh no acc -9.9, Arbovirus inh 1.1, WT yeast gro inh 63.2*, TNAP act hi DEA 1 and TNAP inh hi DEA -3.0.
`NS(=O)(=O)c1ccc(NC(=O)CSc2ncn[nH]2)cc1` gave TNAP inh no acc -9.8, Arbovirus inh 11.2, WT yeast gro inh -0.5, TNAP act hi DEA 1 and TNAP inh hi DEA 3.5.
For O=C1Nc2cc(Cl)ccc2C1(N1CCNCC1)C(F)(F)F (stereo not given) the results were TNAP inh no acc -7.2, Arbovirus inh -6.8, WT yeast gro inh 9.1, TNAP act hi DEA 1.1 and TNAP inh hi DEA -5.5.
Screening Cc1nc(N)sc1N=Nc1ccc(Br)cc1 returned TNAP inh no acc 4.1, Arbovirus inh -18.7, WT yeast gro inh 66.3*, TNAP act hi DEA 0.8 and TNAP inh hi DEA 20.0.
Screening COc1cccc(C(=O)Nc2ccc(N3CCN(S(C)(=O)=O)CC3)cc2)c1 returned TNAP inh no acc -13.6, Arbovirus inh -6.1, WT yeast gro inh -11.0, TNAP act hi DEA 1 and TNAP inh hi DEA -3.3.
`COc1ccccc1NC(=S)NC1CCCCCC1` gave TNAP inh no acc -8.5, Arbovirus inh 9.0, WT yeast gro inh 58.7*, TNAP act hi DEA 1 and TNAP inh hi DEA -1.5.
For COc1cnc(-c2ccccn2)nc1Oc1ccccc1Cl the results were TNAP inh no acc -2.1, Arbovirus inh -31.5, WT yeast gro inh 60.6*, TNAP act hi DEA 1 and TNAP inh hi DEA -1.0.
`CCOC(=O)C1CCN(C(=S)Nc2cccc(C)c2C)CC1` gave TNAP inh no acc -7.8, Arbovirus inh 5.7, WT yeast gro inh 6.5, TNAP act hi DEA 1 and TNAP inh hi DEA -0.3.
COc1ccc(NC(=S)NCc2ccco2)cc1 was read as TNAP inh no acc -12.7, Arbovirus inh 5.6, WT yeast gro inh -4.8, TNAP act hi DEA 1.1 and TNAP inh hi DEA -5.5.
For CC(C)(C)NS(=O)(=O)c1cccc(S(=O)(=O)c2cccc(S(=O)(=O)NC(C)(C)C)c2)c1 the results were TNAP inh no acc -7.9, Arbovirus inh 6.6, WT yeast gro inh -19.2, TNAP act hi DEA 1 and TNAP inh hi DEA 2.2.
